# Source: PubChem BioAssay
# An excerpt weighted towards active compounds, which were near 5.5% of everything screened.
# HSV replic up = HSV replication enhancement | HSV replication augmentation in cells, fold increase | maximum fold increase | 220,000 compounds, 0.005% hits | AID 1956; in the data active = maximum fold increase above about 1.5; inconclusive = no clear call, values can overlap the other calls; tested in PC3 cells
# STAT3 blocker = STAT3 signaling inhibition. U3A cells, IL-6 STAT3-luciferase reporter, luminescence; host cell line lacks STAT1. inhibition, % at 5.5 µM. 190,000 compounds, 0.89% hits;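 active = inhibition above the mean inhibition across all screened compounds plus 3 SD, cut at about 44% in these data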;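 note: 0% = DMSO only wells and 100% = 100 µM nifuroxazide control wells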
# STAT1 blocker = STAT1 signaling inhibition. inhibition, % at 5.5 µM. NIH 3T3 STAT1-luciferase reporter, IFN-gamma, luminescence. AID 920. 200,000 compounds, 0.35% hits;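 active = inhibition above a set limit, the mean inhibition across all tested compounds plus 3 SD, cut at about 34% in these data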;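 note: 0% = IFN-gamma with DMSO and 100% = IFN-gamma with 300 µM nifuroxazide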
# STAT1 act = increases IFN-gamma driven STAT1 reporter signal; activation (% of control), % at 5.5 µM; 200,000 compounds, 2.6% hits; NIH 3T3 STAT1-luciferase reporter, luminescence; 100% = IFN-gamma alone, no compound;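 active = activation above the screen-wide mean activation plus 3 SD, cut at about 130% in these data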;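 note: raw ratio to IFN-gamma control signal so 100% means no change and 0% no light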
# STAT3 act = activators of IL-6 induced STAT3 signaling. activation (% of control), % at 5.6 µM. U3A cells, IL-6 STAT3-luciferase reporter, luminescence; 100% = signal with IL-6 EC80 alone. 190,000 compounds, 0.91% hits;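 active = activation above the screen-wide mean of compound activation plus 3 SD, cut at about 130% in these data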;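 note: 0% = background luminescence of wells with medium and substrate only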
#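 Test system: Human STAT1-deficient U3A cells with stable STAT3-luciferase reporter | Also added: Interleukin-6, 33 ng/mL | Timing: Compound pre-incubation 1 h before IL-6, then 6 h stimulation at 37 °C | Technique: Luciferase reporter luminescence | Read-out: Percent of IL-6-only median luminescence | Benchmarks: IL-6-only wells as 100% reference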
# Cl transport mod = KCC2 (human) Cl- transport modulation; B-score of Tl+ flux slope (higher = more flux/activation; lower = inhibition) at 10 µM; 190,000 compounds, 2.2% hits; Q9H2X9; KCC2 cells, thallium flux FluoZin-2 fluorescence;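 active = thallium flux slope and its plate-corrected score both differing from the plate sample mean at a set confidence after two filtering rounds, in either direction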;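 note: slope of fluorescence scaled to starting intensity during 10 to 20 s after thallium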
# Target sequence (Q9H2X9 whole entry, looked up): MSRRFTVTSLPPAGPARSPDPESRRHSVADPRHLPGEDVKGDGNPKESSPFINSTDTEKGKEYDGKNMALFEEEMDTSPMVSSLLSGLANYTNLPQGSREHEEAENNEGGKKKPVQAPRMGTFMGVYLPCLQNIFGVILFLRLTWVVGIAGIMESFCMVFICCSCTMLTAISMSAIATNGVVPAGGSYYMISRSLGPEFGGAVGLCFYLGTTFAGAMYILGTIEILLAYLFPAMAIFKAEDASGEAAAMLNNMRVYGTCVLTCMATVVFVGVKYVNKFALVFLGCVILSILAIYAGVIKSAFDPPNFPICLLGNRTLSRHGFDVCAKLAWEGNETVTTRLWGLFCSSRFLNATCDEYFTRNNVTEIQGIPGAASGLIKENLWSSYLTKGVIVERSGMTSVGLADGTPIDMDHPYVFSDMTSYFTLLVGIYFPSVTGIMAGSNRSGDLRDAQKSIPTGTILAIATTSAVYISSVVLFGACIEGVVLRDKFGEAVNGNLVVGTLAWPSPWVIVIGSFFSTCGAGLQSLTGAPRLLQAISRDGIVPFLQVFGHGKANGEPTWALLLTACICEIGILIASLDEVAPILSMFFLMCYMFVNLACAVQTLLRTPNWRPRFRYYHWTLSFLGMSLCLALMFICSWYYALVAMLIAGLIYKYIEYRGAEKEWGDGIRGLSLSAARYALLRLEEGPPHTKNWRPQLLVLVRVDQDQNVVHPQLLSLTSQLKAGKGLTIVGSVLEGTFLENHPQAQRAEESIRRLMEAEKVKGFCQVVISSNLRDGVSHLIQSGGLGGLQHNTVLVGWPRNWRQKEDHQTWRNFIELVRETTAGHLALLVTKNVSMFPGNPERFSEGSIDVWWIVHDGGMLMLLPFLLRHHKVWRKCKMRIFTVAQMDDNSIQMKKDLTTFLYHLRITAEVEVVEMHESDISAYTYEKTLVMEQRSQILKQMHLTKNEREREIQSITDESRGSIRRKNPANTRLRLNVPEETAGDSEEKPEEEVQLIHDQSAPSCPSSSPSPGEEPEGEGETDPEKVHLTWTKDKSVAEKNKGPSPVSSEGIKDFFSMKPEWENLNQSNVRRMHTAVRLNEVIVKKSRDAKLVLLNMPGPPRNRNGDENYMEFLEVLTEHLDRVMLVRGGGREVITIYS
# STAT1 activ conf = confirmation of STAT1 signaling activators | shares compounds with STAT1 act | activation (% of control), % at 5.7 µM | 1,200 compounds, 97% hits | NIH 3T3 STAT1-luciferase reporter, IFN-gamma potentiation, luminescence; 100% = IFN-gamma EC80 alone, no compound;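 active = activation above a set limit carried over from the earlier primary STAT1 screen, cut at about 140% in these data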;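 note: simple ratio to median IFN-gamma plus DMSO wells so 0% means no light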
# NFkB act = activates NF-kappaB, counter-screen to STAT1 activators. 1,200 compounds, 43% hits. AID 1306. shares compounds with STAT1 act. activation (% of control), % at 5.7 µM. HEK293T NF-kB luciferase reporter, TNF-alpha stimulated, luminescence; 100% = TNF-alpha with vehicle only;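 active = activation above the mean of solvent-only control wells plus 3 SD, set per campaign, cut at about 130% in these data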;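 note: TNF-alpha given at a submaximal dose yielding about 80% of full reporter signal; values are well signal over median control so 100% means no change and 0% no light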
# STAT3 act STAT1c = human STAT3 activation in STAT1 activator counter-screen; shares compounds with STAT1 act; U3A cells STAT3-luciferase reporter, IL-6, luminescence; cells lack STAT1; 100 = IL-6 alone, no compound effect; activation (% of control), % at 5.7 µM; 1,200 compounds, 46% hits; AID 1316;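 active = activation above the solvent-only control well mean plus 3 SD, set per plate batch, cut at about 110% in these data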;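 note: 0% = no luminescence and 100% = median IL-6 plus DMSO wells; higher means more STAT3 reporter activation so hits are non-selective activators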
# * marks the source's active call; other numbers are inactive results; i = inactive; ? = inconclusive; . = not tested or not shown.
SMILES,HSV replic up,STAT3 blocker,STAT1 blocker,STAT1 act,STAT3 act,Cl transport mod,STAT1 activ conf,NFkB act,STAT3 act STAT1c
O=C(Nc1ccc(Br)cc1F)c1cccnc1,i,17.7,-10.0,108.9,86.6,0.308,.,.,.
COc1cc(/C=C(\C#N)C(=O)Nc2cc(C(F)(F)F)ccc2Cl)ccc1OCC(=O)Nc1cccc(C(F)(F)F)c1,i,5.2,2.5,97.8,98.9,0.76,.,.,.
c1ccc2c(c1)oc1c(Nc3ccc4c(c3)OCO4)ncnc12,i,2.1,-63.2,157.7*,101.4,.,202.2*,142.4*,109.6
COc1ccccc1OCC(O)CNCc1ccc2c(c1)OCO2 (stereo unspecified),i,.,.,.,.,0.0573,.,.,.
COc1ccc(NC(=O)c2cc3c(=O)n4ccccc4nc3n2C)c(OC)c1,i,20.0,-9.4,106.6,87.7,0.0739,.,.,.
CCC(C)NC(=O)c1cc2cc3ccc(OC)cc3nc2s1 (stereo unspecified),i,30.2,-58.5,153.4*,78.2,-1.14,252.0*,130.4,102.1
Cc1ccccc1CSc1ncc(C#N)c(N)n1,.,10.1,-72.6,165.7*,92.0,.,169.2*,128.3,110.3
COc1ccc(OC)c(S(=O)(=O)N2c3cc(F)ccc3CCC2C)c1 (stereo unspecified),i,-9.4,-2.6,102.4,107.9,-1.03,.,.,.
Brc1csc(/C=N/Nc2nc3ccccc3s2)c1,i,-14.5,-100.8,190.1*,114.1,0.342,248.2*,149.4*,133.9*
Oc1c(Br)cc(Br)cc1/C=N/c1nc2c(s1)CCCC2,i,-11.8,-3.0,102.6,113.6,.,.,.,.
CN(CCC#N)C(=O)Cn1nc(Cc2ccncc2)c2ccccc2c1=O,i,5.6,-5.3,104.8,102.6,.,.,.,.
Cc1ccc(Nc2nc3ccccc3s2)c(C)c1,i,26.3,-92.6,182.3*,77.8,0.605,220.2*,109.3,97.8
c1ccc2c(c1)oc1c(Nc3ccc(CN4CCOCC4)cc3)ncnc12,i,0.0,-63.2,157.8*,103.2,0.156,207.4*,135.4*,115.4*
COc1ccc(CCN(C)C(=O)CCc2nnc(-c3ccccc3)o2)cc1OC,i,-14.0,-63.5,159.4*,117.8,-0.332,165.9*,121.8,116.0*
CC(=O)Nc1sc2c(c1C#N)CCC(C)C2 (stereo unspecified),i,8.3,-11.2,110.1,97.5,-0.617,.,.,.
O=C1NC(=O)c2cc(NC(=O)C3COc4ccccc4O3)ccc21 (stereo unspecified),i,35.4,3.4,97.0,75.1,0.308,.,.,.
COC(=O)c1ccccc1NC(=O)COc1ccccc1,i,10.1,-0.7,100.6,94.5,.,.,.,.
CCCCN(C)S(=O)(=O)c1ccc(C(=O)Nc2nnc(-c3ccco3)o2)cc1,i,-0.4,0.8,97.3,108.5,2.76,.,.,.
Nc1nc2ccccc2n1/N=C/c1ccc(-c2ccccc2)o1,.,21.7,-60.5,155.0*,84.3,.,160.4*,120.6,98.7
CCc1ccc(Nc2ncc3c(n2)CC(C)CC3=O)cc1 (stereo unspecified),i,17.1,-57.7,151.3*,91.0,0.441,198.2*,128.2,106.8
COc1ccc(/C=C2\SC(=O)N(CCNC(=O)C3CC4C=CC3C4)C2=O)cc1 (stereo unspecified),i,-27.5,-63.8,158.6*,124.8,-0.944,146.1*,149.9*,133.9*
Cc1ccsc1C(=O)NNC(=O)C1C2C=CC(C2)C1C(=O)O (stereo unspecified),i,-1.3,-96.0,184.3*,103.4,-0.155,131.3*,125.2,106.3
